Test results: article PMC6522656 (Heliyon, 2019)

Key:
DU-145 cells = experiment: MTT cytotoxicity assay, DU-145; type: cell-based; settings: Homo sapiens, DU-145, 72 h, read-out: IC50 DU-145 Prostate
Summary of the method: (§1)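 Cells grown as monolayers in DMEM with 4.5 g glucose, 10% FBS and 1% penicillin/streptomycin. Seeded cells exposed for 72 h to several concentrations of test compound (0.1–100 μM), then given MTT for 4 h. Formazan dissolved in DMSO; absorbance read at 570 nm. IC50 taken as the mean of three independent experiments in triplicate; 100 μM cut-off.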

HCT-116 = experiment: MTT cytotoxicity assay, HCT-116; type: cell-based; settings: Homo sapiens, HCT-116, 72 h, read-out: IC50 HCT-116 Colon
Summary of the method: as §1

HT-29 cancer cells = experiment: MTT cytotoxicity assay, HT-29; type: cell-based; settings: Homo sapiens, HT-29, 72 h, read-out: IC50 HT-29 Colon
Summary of the method: as §1

HEK293/pcDNA3.1 = experiment: MTT cytotoxicity assay, HEK293/pcDNA3.1; type: cell-based, human; settings: for IC50: Homo sapiens, HEK293, 72 h, read-out: IC50 HEK293/pcDNA.3.1 Normal; for significant cytotoxicity in human embryonic kidney cells: at a concentration of less than 50 μM
Summary of the method: as §1

[1] = test system: mouse fibroblast (NIH/3T3); experiment: MTT cytotoxicity assay, NIH/3T3; type: cell-based; settings: NIH3T3, 72 h, read-out: IC50 3T3 Normal
Summary of the method: as §1

A2780 cells [2] = experiment: Colony formation assay; type: cell-based; settings: 10 or 20 μM, incubated 24 hrs, colonies over 2 weeks
Summary of the method: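 A2780 cells exposed to vehicle (0 μM) or test compound (10 or 20 μM) for 24 h, then reseeded at very low density in six-well plates and grown 2 weeks. Colonies fixed, stained and counted under a microscope; colony formation rate calculated. Repeated independently in triplicate.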

A2780 cells [3] = experiment: Annexin V based apoptosis assay; type: cell-based; settings: 24 h; for Q1 (flow cytometry quadrant): control Q1 94.1%; for Q2 (flow cytometry quadrant, apoptosis): control Q2 5.87 %
A2780 cells [4] = experiment: Nuclear condensation-based apoptosis assay; type: cell-based; settings: 5, 10, or 20 μM at 24 and 48 h

SMILES: O=C1Nc2ccccc2C1=Cc1cc2ccccc2nc1Cl [LM01, 3-((2-chloroquinolin-3-yl)methylene)indolin-2-one]
- IC50 (DU-145 cells): 77.5 µM
- IC50 (HCT-116): > 100 µM
- IC50 (HT-29 cancer cells): > 100 µM
- IC50 (HEK293/pcDNA3.1): 64.5 µM
- IC50 [1]: > 100 µM

SMILES: O=C1Nc2ccccc2C1=Cc1cc2ccc(Cl)cc2nc1Cl [LM09, 3-((2,7-dichloroquinolin-3-yl)methylene)indolin-2-one]
- IC50 (DU-145 cells): 54.9 µM
- IC50 (HCT-116): 75.2 µM
- IC50 (HT-29 cancer cells): > 100 µM
- IC50 (HEK293/pcDNA3.1): 63.2 µM
- IC50 [1]: > 100 µM

SMILES: COc1cccc2cc(C=C3C(=O)Nc4ccccc43)c(Cl)nc12 [LM07, 3-((2-chloro-8-methoxyquinolin-3-yl)methylene)indolin-2-one]
- IC50 (DU-145 cells): 11 µM
- IC50 (HCT-116): > 100 µM
- IC50 (HT-29 cancer cells): > 100 µM
- IC50 (HEK293/pcDNA3.1): 80.8 µM
- IC50 [1]: > 100 µM

SMILES: Cc1ccc2nc(Cl)c(C=C3C(=O)Nc4ccccc43)cc2c1 [LM02, 3-((2-chloro-6-methylquinolin-3-yl)methylene)indolin-2-one]
- IC50 (DU-145 cells): > 100 µM
- IC50 (HCT-116): 52.1 µM
- IC50 (HT-29 cancer cells): > 100 µM
- IC50 (HEK293/pcDNA3.1): 73.4 µM
- IC50 [1]: > 100 µM

SMILES: COc1ccc2cc(C=C3C(=O)Nc4ccccc43)c(Cl)nc2c1 [LM05, 3-((2-chloro-7-methoxyquinolin-3-yl)methylene)indolin-2-one]
- IC50 (DU-145 cells): > 100 µM
- IC50 (HCT-116): 56.2 µM
- IC50 (HT-29 cancer cells): > 100 µM
- IC50 (HEK293/pcDNA3.1): > 100 µM
- IC50 [1]: > 100 µM

SMILES: O=C1Nc2ccccc2C1=Cc1cc2ccc3ccccc3c2nc1Cl [LM11, 3-((2-chlorobenzo[h]quinolin-3-yl)methylene)indolin-2-one]
- IC50 (DU-145 cells): 95.7 µM
- IC50 (HCT-116): > 100 µM
- IC50 (HT-29 cancer cells): > 100 µM
- IC50 (HEK293/pcDNA3.1): 75.3 µM
- IC50 [1]: > 100 µM

SMILES: COc1cc2cc(C=C3C(=O)Nc4ccccc43)c(Cl)nc2cc1OC [LM06, 3-((2-chloro-6,7-dimethoxyquinolin-3-yl)methylene)indolin-2-one]
- IC50 (DU-145 cells): > 100 µM
- IC50 (HCT-116): 75 µM
- IC50 (HT-29 cancer cells): > 100 µM
- IC50 (HEK293/pcDNA3.1): > 100 µM
- IC50 [1]: > 100 µM

SMILES: O=C1Nc2ccccc2C1=Cc1cc2cc(Cl)ccc2nc1Cl [LM08, 3-((2,6-dichloroquinolin-3-yl)methylene)indolin-2-one]
- IC50 (DU-145 cells): 91.2 µM
- IC50 (HCT-116): 77.8 µM
- IC50 (HT-29 cancer cells): > 100 µM
- IC50 (HEK293/pcDNA3.1): 64.3 µM
- IC50 [1]: > 100 µM
- colony formation of A2780 cells (A2780 cells [2]): significantly inhibited
- Q1 (flow cytometry quadrant) (A2780 cells [3]; 10 μM): 64.8%
- Q2 (flow cytometry quadrant, apoptosis) (A2780 cells [3]; 10 μM): 34.6%
- Q1 (flow cytometry quadrant) (A2780 cells [3]; 20 μM): 61.5%
- Q2 (flow cytometry quadrant, apoptosis) (A2780 cells [3]; 20 μM): 36.9%
- nuclear morphology of A2780 cells (DAPI staining) (A2780 cells [4]): nuclear condensation

SMILES: COc1ccc2nc(Cl)c(C=C3C(=O)Nc4ccccc43)cc2c1 [LM04, 3-((2-chloro-6-methoxyquinolin-3-yl)methylene)indolin-2-one]
- IC50 (DU-145 cells): 47.2 µM
- IC50 (HCT-116): 60.9 µM
- IC50 (HT-29 cancer cells): > 100 µM
- IC50 (HEK293/pcDNA3.1): 39.9 µM
- significant cytotoxicity in human embryonic kidney cells (HEK293/pcDNA3.1): produced significant cytotoxicity
- IC50 [1]: > 100 µM

SMILES: O=C1Nc2ccccc2C1=Cc1cc2cc(Br)ccc2nc1Cl [LM10, 3-((6-bromo-2-chloroquinolin-3-yl)methylene)indolin-2-one]
- IC50 (DU-145 cells): > 100 µM
- IC50 (HCT-116): 41.3 µM
- IC50 (HT-29 cancer cells): > 100 µM
- IC50 (HEK293/pcDNA3.1): 50.5 µM
- significant cytotoxicity in human embryonic kidney cells (HEK293/pcDNA3.1): produced significant cytotoxicity
- IC50 [1]: > 100 µM

SMILES: Cc1cc2cc(C=C3C(=O)Nc4ccccc43)c(Cl)nc2cc1C [LM03, 3-((2-chloro-6,7-dimethylquinolin-3-yl)methylene)indolin-2-one]
- IC50 (DU-145 cells): > 100 µM
- IC50 (HCT-116): > 100 µM
- IC50 (HT-29 cancer cells): > 100 µM
- IC50 (HEK293/pcDNA3.1): 97.4 µM
- IC50 [1]: > 100 µM
